Test results: ChEMBL document CHEMBL1154388
pEC50, pIC50, pKi: −log10 of the molar value.

Legend:
[1] = target: T1, Metabotropic glutamate receptor 5 (Rattus norvegicus, UniProt P31424); assay: Antagonist activity at rat mGluR5 expressed in HEK293 cells by calcium mobilization assay; assay type: functional, cell-based
Outline: (§1)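 Rat mGluR5 in HEK293A cells and rat mGluR1 in BHK cells were loaded with a Ca²⁺-sensitive fluorescent dye and washed. Compound was added 3 s after baseline and incubated for 140 s.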

[2] = target: Metabotropic glutamate receptor 5 (Rattus norvegicus) (UniProt P31424); assay: Positive allosteric modulator activity at rat mGluR5 receptor expressed in HEK293 cells assessed as potentiation of glutamate-induced response at 30 uM relative to glutamate; assay type: cell-based
Chain of Metabotropic glutamate receptor 5 (Rattus norvegicus) (P31424 21-1203 limits assumed): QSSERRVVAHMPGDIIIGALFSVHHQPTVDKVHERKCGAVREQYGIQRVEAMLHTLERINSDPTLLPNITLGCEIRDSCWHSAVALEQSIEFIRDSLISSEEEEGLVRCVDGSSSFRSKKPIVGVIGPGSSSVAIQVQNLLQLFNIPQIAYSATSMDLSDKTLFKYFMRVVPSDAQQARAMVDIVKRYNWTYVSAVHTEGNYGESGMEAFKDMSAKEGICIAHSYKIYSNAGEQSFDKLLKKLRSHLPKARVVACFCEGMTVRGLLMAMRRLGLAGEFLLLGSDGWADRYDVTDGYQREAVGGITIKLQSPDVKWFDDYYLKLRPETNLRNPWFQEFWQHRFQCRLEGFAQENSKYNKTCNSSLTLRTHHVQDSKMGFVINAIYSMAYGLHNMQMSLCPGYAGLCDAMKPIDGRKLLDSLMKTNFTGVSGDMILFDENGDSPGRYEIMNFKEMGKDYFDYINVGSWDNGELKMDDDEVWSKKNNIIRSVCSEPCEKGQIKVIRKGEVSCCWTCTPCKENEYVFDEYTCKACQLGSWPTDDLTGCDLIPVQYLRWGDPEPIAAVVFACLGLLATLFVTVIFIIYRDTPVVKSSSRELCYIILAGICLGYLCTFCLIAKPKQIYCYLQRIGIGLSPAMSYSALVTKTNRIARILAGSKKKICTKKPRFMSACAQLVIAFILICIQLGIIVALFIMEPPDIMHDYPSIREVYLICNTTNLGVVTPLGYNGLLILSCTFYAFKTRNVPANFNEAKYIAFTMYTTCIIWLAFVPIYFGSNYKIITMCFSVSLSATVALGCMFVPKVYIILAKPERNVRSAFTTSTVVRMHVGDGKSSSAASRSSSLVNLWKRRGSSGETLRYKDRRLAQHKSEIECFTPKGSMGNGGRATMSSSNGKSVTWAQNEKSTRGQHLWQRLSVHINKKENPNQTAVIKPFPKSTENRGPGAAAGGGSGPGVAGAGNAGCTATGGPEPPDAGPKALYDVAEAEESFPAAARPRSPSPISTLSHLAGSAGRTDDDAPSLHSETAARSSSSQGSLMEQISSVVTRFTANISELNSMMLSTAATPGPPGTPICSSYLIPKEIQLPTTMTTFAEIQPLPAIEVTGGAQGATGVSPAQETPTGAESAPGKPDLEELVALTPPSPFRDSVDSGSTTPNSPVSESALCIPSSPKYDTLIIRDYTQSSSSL
Outline: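 In mGluR5-expressing HEK293A cells in the calcium mobilization assay, response amplitude with test compound present is expressed as a percentage of the maximal response to glutamate. Values are the average of n≥3.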

[3] = target: T1, Metabotropic glutamate receptor 5; assay: Displacement of [3H]3methoxy-5-(pyridin-2-ylethynyl)pyridine from rat mGluR5
[4] = target: Metabotropic glutamate receptor 1 (Rattus norvegicus, UniProt P23385); assay: Antagonist activity at rat mGluR1 expressed in BHK cells by calcium mobilization assay; assay type: functional, cell-based; outline: as §1
Chain of Metabotropic glutamate receptor 1 (P23385 whole entry): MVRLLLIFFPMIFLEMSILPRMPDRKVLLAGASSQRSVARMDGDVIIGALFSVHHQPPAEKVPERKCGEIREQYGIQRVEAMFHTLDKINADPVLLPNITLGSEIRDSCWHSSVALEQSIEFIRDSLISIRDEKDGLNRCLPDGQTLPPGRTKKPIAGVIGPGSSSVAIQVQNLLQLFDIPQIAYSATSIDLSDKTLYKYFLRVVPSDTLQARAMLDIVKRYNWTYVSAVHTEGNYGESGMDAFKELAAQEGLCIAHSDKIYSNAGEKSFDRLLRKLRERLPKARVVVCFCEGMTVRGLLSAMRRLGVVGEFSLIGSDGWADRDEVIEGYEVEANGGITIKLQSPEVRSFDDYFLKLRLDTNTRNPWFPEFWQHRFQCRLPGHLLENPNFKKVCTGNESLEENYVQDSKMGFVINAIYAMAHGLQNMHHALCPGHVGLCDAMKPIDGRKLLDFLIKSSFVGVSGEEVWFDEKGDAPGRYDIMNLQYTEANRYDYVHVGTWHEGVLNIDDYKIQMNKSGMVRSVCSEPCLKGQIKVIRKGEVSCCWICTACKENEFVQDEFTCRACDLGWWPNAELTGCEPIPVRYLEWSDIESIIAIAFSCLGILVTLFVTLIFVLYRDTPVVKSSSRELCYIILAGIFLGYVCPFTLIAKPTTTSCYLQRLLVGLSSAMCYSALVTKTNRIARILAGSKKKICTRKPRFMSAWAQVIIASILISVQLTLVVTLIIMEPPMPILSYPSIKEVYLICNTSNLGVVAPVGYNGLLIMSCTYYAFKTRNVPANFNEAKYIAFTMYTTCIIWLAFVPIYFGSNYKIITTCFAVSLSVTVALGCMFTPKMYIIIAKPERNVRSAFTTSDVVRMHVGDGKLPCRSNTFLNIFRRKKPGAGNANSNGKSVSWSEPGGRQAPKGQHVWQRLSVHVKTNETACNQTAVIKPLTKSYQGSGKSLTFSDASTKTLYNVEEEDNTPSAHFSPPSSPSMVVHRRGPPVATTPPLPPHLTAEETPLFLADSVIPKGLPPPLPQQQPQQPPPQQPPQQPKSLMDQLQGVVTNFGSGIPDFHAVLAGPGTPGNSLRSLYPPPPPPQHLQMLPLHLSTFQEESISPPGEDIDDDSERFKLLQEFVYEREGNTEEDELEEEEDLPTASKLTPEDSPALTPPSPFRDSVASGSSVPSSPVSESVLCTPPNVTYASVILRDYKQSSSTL

[5] = target: Metabotropic glutamate receptor 5 (Rattus norvegicus) (UniProt P31424); assay: (§2) Positive allosteric modulator activity at rat mGluR5 receptor expressed in HEK293 cells assessed as potentiation of glutamate-induced response; assay type: cell-based
[6] = target: T1, Metabotropic glutamate receptor 5; assay: as §2; assay type: cell-based

T1 sequence (P31424 whole entry): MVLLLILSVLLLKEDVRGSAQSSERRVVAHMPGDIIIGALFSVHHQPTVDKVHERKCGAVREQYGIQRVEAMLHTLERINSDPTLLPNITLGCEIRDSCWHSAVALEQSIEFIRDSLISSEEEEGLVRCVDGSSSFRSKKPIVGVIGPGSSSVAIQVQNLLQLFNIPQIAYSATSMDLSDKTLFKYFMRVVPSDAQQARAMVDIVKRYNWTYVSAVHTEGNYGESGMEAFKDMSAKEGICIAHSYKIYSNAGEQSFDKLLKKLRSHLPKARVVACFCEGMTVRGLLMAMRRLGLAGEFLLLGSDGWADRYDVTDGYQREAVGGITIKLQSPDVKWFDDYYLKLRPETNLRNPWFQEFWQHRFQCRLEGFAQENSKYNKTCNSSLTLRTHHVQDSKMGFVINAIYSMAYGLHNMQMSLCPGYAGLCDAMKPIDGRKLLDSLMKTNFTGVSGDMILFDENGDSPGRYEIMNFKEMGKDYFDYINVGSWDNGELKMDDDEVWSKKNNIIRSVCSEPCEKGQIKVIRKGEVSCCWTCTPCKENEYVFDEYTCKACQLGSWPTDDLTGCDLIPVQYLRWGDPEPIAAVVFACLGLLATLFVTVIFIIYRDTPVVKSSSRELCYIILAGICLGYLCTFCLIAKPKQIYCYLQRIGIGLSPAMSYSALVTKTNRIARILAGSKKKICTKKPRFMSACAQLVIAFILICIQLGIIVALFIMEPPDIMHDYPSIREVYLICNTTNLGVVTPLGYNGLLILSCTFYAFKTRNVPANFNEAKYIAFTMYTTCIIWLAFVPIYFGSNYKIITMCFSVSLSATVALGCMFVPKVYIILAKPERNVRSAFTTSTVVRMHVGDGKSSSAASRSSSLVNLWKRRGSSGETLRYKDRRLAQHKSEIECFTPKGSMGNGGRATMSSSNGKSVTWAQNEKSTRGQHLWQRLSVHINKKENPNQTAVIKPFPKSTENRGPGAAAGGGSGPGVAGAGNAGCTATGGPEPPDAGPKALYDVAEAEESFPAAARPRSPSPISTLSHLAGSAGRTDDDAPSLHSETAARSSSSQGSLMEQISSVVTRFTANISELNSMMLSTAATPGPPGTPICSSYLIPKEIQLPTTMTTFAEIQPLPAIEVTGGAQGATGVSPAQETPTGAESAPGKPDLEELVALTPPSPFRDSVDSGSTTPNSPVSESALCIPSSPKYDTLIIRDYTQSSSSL

Structure (SMILES) | pIC50 [1] | Activity [2] | other results
Fc1ccc2ncnc(Nc3cccc(Cl)c3F)c2c1 | 5.43 | 5.2% | 
Clc1ccc2ncnc(Oc3cccc(Br)c3)c2c1 | 5.18 | 14% | 
CN(c1cccc(Br)c1)c1ncnc2ccc(Br)cc12 | < 4.52 |  | 
COc1cccc(Nc2ncnc3ccc(Br)cc23)c1 | < 5.00 | 34% | 
Brc1cccc(Nc2ncnc3ccc(Br)cc23)c1 | 6.76 | 2.5% | 
Clc1ccc(CCNc2ncnc3ccc(Cl)cc23)cc1 | < 4.52 |  | 
Fc1cc(Cl)cc(Nc2ncnc3ccc(F)cc23)c1 | < 5.00 | 56% | 
Clc1ccc2ncnc(Nc3cccc(Br)c3)c2c1 | 6.91 | 1.2% | pKi [3]: 6.60; pIC50 [4]: 6.02
Clc1cccc(Nc2ncnc3ccc(Cl)cc23)c1 | 6.89 | 2.8% | 
Clc1ccc(CNc2ncnc3ccc(Cl)cc23)cc1 | < 4.52 |  | 
Cc1cccc(Nc2ncnc3ccc(F)cc23)c1 | 5.87 | 3.5% | 
Clc1ccc2ncnc(Sc3cccc(Br)c3)c2c1 | < 4.52 |  | 
Brc1cccc(Nc2nccc3ccc(Br)cc23)c1 | 5.36 | 5.4% | 
Clc1cccc(CNc2ncnc3ccc(Cl)cc23)c1 | < 4.52 |  | 
CCc1cccc(Nc2ncnc3ccc(F)cc23)c1 |  |  | Activity [5]: 52%; pEC50 [6]: < 5.00
Fc1ccc2ncnc(Nc3cccc(Cl)c3)c2c1 | 6.51 | 0.9% | 
Cc1cccc(Nc2ncnc3ccc(Br)cc23)c1 | 6.61 | 1.2% | 
Clc1cccc(Nc2ncnc3ccc(Br)cc23)c1 | 6.59 | 1.5% | pKi [3]: 6.94; pIC50 [4]: 6.40
FC(F)(F)c1cccc(Nc2ncnc3ccc(Br)cc23)c1 | 5.76 | 3.2% | 
Fc1ccc2ncnc(Nc3ccc(F)c(Cl)c3)c2c1 | < 5.00 |  | 

Structure (SMILES) | pIC50 [1] | Activity [2] | other results
COc1cccc(Nc2ncnc3ccc(F)cc23)c1 | < 5.00 | 50% | 
O=[N+]([O-])c1ccc2ncnc(Nc3cccc(Cl)c3)c2c1 | 6.56 | 2.4% | 
Clc1ccc2ncnc(NCc3ccccc3)c2c1 | < 4.52 |  | 
Brc1cccc(Sc2ncnc3ccc(Br)cc23)c1 | < 4.52 |  | 
Clc1cccc(CCNc2ncnc3ccc(Cl)cc23)c1 | < 4.52 |  | 
Fc1cccc(Nc2ncnc3ccc(Br)cc23)c1 | 5.71 | 8.8% | 
N#Cc1ccc2ncnc(Nc3cccc(Cl)c3)c2c1 | < 5.00 | 35% | 
Brc1ccc2ncnc(Nc3ccccc3)c2c1 | < 5.00 | 42% | 
Clc1ccc2ncnc(NCc3ccccc3Cl)c2c1 | < 4.52 |  | 
Fc1ccc2ncnc(Nc3ccccc3)c2c1 | < 5.00 | 58% | 
Clc1ccc2ncnc(NCCc3ccccc3)c2c1 | < 5.00 | 59% | 
Fc1ccc2ncnc(Nc3cccc(C(F)(F)F)c3)c2c1 | < 5.00 | 32% | 
N#Cc1cccc(Nc2ncnc3ccc(F)cc23)c1 | 5.86 | 3.5% | 
Clc1ccc2nccc(Nc3cccc(Br)c3)c2c1 | < 4.52 |  | 
COc1ccc2ncnc(Nc3cccc(Cl)c3)c2c1 | 5.82 | 13% | 
Fc1ccc2ncnc(Nc3cccc(Br)c3)c2c1 | 7.02 | 0.6% | pKi [3]: 6.13; pIC50 [4]: 6.15
Clc1ccc2ncnc(Nc3ccccc3)c2c1 | < 5.00 | 31% | 
Brc1cccc(Oc2ncnc3ccc(Br)cc23)c1 | < 5.00 | 49% | 
CN(c1cccc(Br)c1)c1ncnc2ccc(Cl)cc12 | < 4.52 |  | 
Clc1ccc2ncnc(NCCc3ccccc3Cl)c2c1 | < 4.52 |  | 
